Experimental data as given in ChEMBL document CHEMBL3425440, “ent-Kaurane Diterpenoids from Chinese Liverworts and Their Antitumor Activities through Michael Addition As Detected in Situ by a Fluorescence Probe” (J Med Chem, 2015).

What was measured:
[1] = Cytotoxicity against human PC3 cells assessed as cell viability after 24 hrs by MTT assay; format: functional, cell-based; details: PC-3, 24 h
Outline: (§1)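 Cells grown to about 50−70% confluence at 37 °C, 5% CO2, then exposed to compounds 24 h (DMSO vehicle control, cisplatin positive control). MTT (5 mg/mL stock) added for 4 h, formazan dissolved in DMSO, absorbance read at 570 nm. IC50 derived from percent viability; at least three independent experiments, mean ± SD.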

[2] = Cytotoxicity against human SH-SY5Y cells assessed as cell viability after 24 hrs by MTT assay; format: functional, cell-based; outline: as §1
[3] = Cytotoxicity against human A172 cells assessed as cell viability after 24 hrs by MTT assay; format: functional, cell-based; details: A 172, 24 h; outline: as §1
[4] = Cytotoxicity against human HL60 cells assessed as cell viability after 24 hrs by MTT assay; format: functional, cell-based; details: HL-60, 24 h; outline: as §1
[5] = system: LNCaP; test: Cytotoxicity against human LNCAP cells assessed as cell viability after 24 hrs by MTT assay; format: functional, cell-based; outline: as §1
[6] = Cytotoxicity against human RWPE1 cells assessed as cell viability after 24 hrs by MTT assay; format: cell-based; details: RWPE-1, 24 h; outline: as §1
[7] = system: MDA-MB-231; test: Cytotoxicity against human MDA-MB-231 cells assessed as cell viability after 24 hrs by MTT assay; format: functional, cell-based; details: MDA-MB-231, 24 h; outline: as §1
[8] = system: K562; test: Cytotoxicity against human K562 cells assessed as cell viability after 24 hrs by MTT assay; format: functional, cell-based; details: K562, 24 h; outline: as §1
[9] = system: DU-145; test: Cytotoxicity against human DU145 cells assessed as cell viability after 24 hrs by MTT assay; format: functional, cell-based; details: DU-145, 24 h; outline: as §1
[10] = Cytotoxicity against human T24 cells assessed as cell viability after 24 hrs by MTT assay; format: functional, cell-based; details: T-24, 24 h; outline: as §1
[11] = Cytotoxicity against human Saos2 cells assessed as cell viability after 24 hrs by MTT assay; format: functional, cell-based; details: SAOS-2, 24 h; outline: as §1
[12] = Cytotoxicity against human SKOV3 cells assessed as cell viability after 24 hrs by MTT assay; format: functional, cell-based; details: SK-OV-3, 24 h; outline: as §1
[13] = system: LoVo; test: Cytotoxicity against human LoVo cells assessed as cell viability after 24 hrs by MTT assay; format: functional, cell-based; outline: as §1
[14] = system: NCI-H1299; test: Cytotoxicity against human NCI-H1299 cells assessed as cell viability after 24 hrs by MTT assay; format: functional, cell-based; details: NCI-H1299, 24 h; outline: as §1

SMILES | IC50 [1] | IC50 [2] | IC50 [3] | IC50 [4] | IC50 [5] | IC50 [6] | IC50 [7] | IC50 [8] | IC50 [9] | IC50 [10] | IC50 [11] | IC50 [12] | IC50 [13] | IC50 [14]
C=C1C[C@]23C[C@H]1CC[C@H]2[C@]1(C)CCCC(C)(C)[C@H]1C[C@H]3O | > 50 µM | > 50 µM | > 50 µM | > 50 µM | > 50 µM | > 50 µM | > 50 µM | > 50 µM | > 50 µM | > 50 µM | > 50 µM | > 50 µM | > 50 µM | > 50 µM
C=C1C(=O)[C@@]23CC[C@@H]4C(C)(C)CCC[C@@]4(C)C2=CC[C@]1(O)C3 | 3.2 µM | 1.2 µM | 3.8 µM | 1 µM | 3.2 µM | 6.2 µM | 4.2 µM | 1.9 µM | 5.5 µM | 1.7 µM | 1.3 µM | 1.8 µM | 1.8 µM | 2.4 µM
C[C@H]1C(=O)[C@@]23C[C@H](O)[C@@H]4[C@@](C)(CO)CCC[C@@]4(C)C2=CC[C@]1(O)C3 | > 50 µM | > 50 µM | > 50 µM | > 50 µM | > 50 µM | > 50 µM | > 50 µM | > 50 µM | > 50 µM | > 50 µM | > 50 µM | > 50 µM | > 50 µM | > 50 µM
C=C1C(O)[C@@]23CC[C@H]4[C@@](C)(CCC[C@@]4(C)C(=O)O)[C@@H]2CC[C@]1(O)C3 (stereo partly specified) | > 50 µM | > 50 µM | > 50 µM | > 50 µM | > 50 µM | > 50 µM | > 50 µM | > 50 µM | > 50 µM | > 50 µM | > 50 µM | > 50 µM | > 50 µM | > 50 µM
C=C1C(=O)[C@H]2C[C@@H]1CC1=C2[C@]2(C)CCC[C@](C)(CO)[C@H]2CC1 | > 50 µM | 33.8 µM | > 50 µM | 23.6 µM | > 50 µM | > 50 µM | > 50 µM | 41.7 µM | > 50 µM | 49.1 µM | 35.5 µM | > 50 µM | 35.2 µM | > 50 µM
C=C1[C@@H]2CC(=O)[C@H]3[C@]4(C)CCCC(C)(C)[C@H]4C[C@@H](O)[C@]3(C2)[C@@H]1O | > 50 µM | > 50 µM | > 50 µM | > 50 µM | > 50 µM | > 50 µM | > 50 µM | > 50 µM | > 50 µM | > 50 µM | > 50 µM | > 50 µM | > 50 µM | > 50 µM
C[C@@H]1C(=O)[C@H]2C[C@]1(O)CC1=C2[C@]2(C)CCC[C@](C)(C=O)[C@H]2CC1 | > 50 µM | > 50 µM | > 50 µM | > 50 µM | > 50 µM | > 50 µM | > 50 µM | > 50 µM | > 50 µM | > 50 µM | > 50 µM | > 50 µM | > 50 µM | > 50 µM
C=C1C(O)[C@@]23CC[C@H]4[C@@](C)(CCC[C@@]4(C)C(=O)OCCBr)[C@@H]2CC[C@]1(O)C3 (stereo partly specified) | > 50 µM | > 50 µM | > 50 µM | > 50 µM | > 50 µM | > 50 µM | > 50 µM | > 50 µM | > 50 µM | > 50 µM | > 50 µM | > 50 µM | > 50 µM | > 50 µM
C[C@H]1C(=O)[C@@]23CC[C@@H]4[C@](C)(CO)CCC[C@@]4(C)C2=CC[C@]1(O)C3 | > 50 µM | > 50 µM | > 50 µM | > 50 µM | > 50 µM | > 50 µM | > 50 µM | > 50 µM | > 50 µM | > 50 µM | > 50 µM | > 50 µM | > 50 µM | > 50 µM
C=C1C(=O)[C@@]23CC[C@@H]4[C@@](C)(C=O)CCC[C@@]4(C)C2=CC[C@]1(O)C3 | 11.4 µM | 4.2 µM | 4.4 µM | 4.4 µM | 9.5 µM | 12.7 µM | 21.6 µM | 6.3 µM | 11.6 µM | 5.9 µM | 7.3 µM | 7.4 µM | 9.3 µM | 12.2 µM
C=C1C(=O)[C@@]23CC[C@@H]4[C@@](C)(CO)CCC[C@@]4(C)C2=CC[C@]1(O)C3 | 5.5 µM | 4.4 µM | 4.4 µM | 3.7 µM | 11.6 µM | 11.7 µM | 12.3 µM | 10.2 µM | 6.3 µM | 10.4 µM | 7.8 µM | 8.6 µM | 9 µM | 10.7 µM
C=C1[C@@H]2CC[C@@H]3[C@@](CC[C@@H]4C(C)(C)CC[C@H](O)[C@]43C)(C2)[C@@H]1O | > 50 µM | > 50 µM | > 50 µM | > 50 µM | > 50 µM | > 50 µM | > 50 µM | > 50 µM | > 50 µM | > 50 µM | > 50 µM | > 50 µM | > 50 µM | > 50 µM
C[C@H]1C(=O)[C@@]23CC[C@@H]4[C@@](C)(CO)CCC[C@@]4(C)C2=CC[C@]1(O)C3 | > 50 µM | > 50 µM | > 50 µM | > 50 µM | > 50 µM | > 50 µM | > 50 µM | > 50 µM | > 50 µM | > 50 µM | > 50 µM | > 50 µM | > 50 µM | > 50 µM
C=C1C(O)[C@@]23CC[C@H]4[C@@](C)(CCC[C@@]4(C)C(=O)OCCN4CCN(C)CC4)[C@@H]2CC[C@]1(O)C3 (stereo partly specified) | > 50 µM | > 50 µM | > 50 µM | > 50 µM | > 50 µM | > 50 µM | > 50 µM | > 50 µM | > 50 µM | > 50 µM | > 50 µM | > 50 µM | > 50 µM | > 50 µM
C=C1C(=O)[C@@]23CC[C@@H]4[C@@](C)(CO)CCC[C@@]4(C)C2=CC[C@@H]1C3 | 21.5 µM | 9.8 µM | 20.3 µM | 4.7 µM | 16.3 µM | 39.3 µM | 32 µM | 13.8 µM | 31 µM | 17.7 µM | 14 µM | 22.3 µM | 11.2 µM | 14.5 µM
C=C1[C@@H]2CC[C@H]3[C@]4(C)CCCC(C)(C)[C@H]4[C@@H](O)C[C@]3(C2)[C@@H]1O | > 50 µM | > 50 µM | > 50 µM | > 50 µM | > 50 µM | > 50 µM | > 50 µM | > 50 µM | > 50 µM | > 50 µM | > 50 µM | > 50 µM | > 50 µM | > 50 µM
C=C1[C@@H]2CC(=O)[C@H]3[C@]4(C)CCCC(C)(C)[C@H]4[C@@H](O)C[C@]3(C2)[C@@H]1O | > 50 µM | > 50 µM | > 50 µM | > 50 µM | > 50 µM | > 50 µM | > 50 µM | > 50 µM | > 50 µM | > 50 µM | > 50 µM | > 50 µM | > 50 µM | > 50 µM
C[C@@H]1C(=O)[C@@]23CC[C@@H]4C(C)(C)CCC[C@@]4(C)[C@@H]2[C@@H](O)C[C@@H]1C3 | > 50 µM | > 50 µM | > 50 µM | > 50 µM | > 50 µM | > 50 µM | > 50 µM | > 50 µM | > 50 µM | > 50 µM | > 50 µM | > 50 µM | > 50 µM | > 50 µM
C=C1[C@@H]2CC[C@H]3[C@]4(C)CCC[C@](C)(C(=O)O)[C@H]4CC[C@]3(C2)[C@@H]1OC(C)=O | > 50 µM | > 50 µM | > 50 µM | > 50 µM | > 50 µM | > 50 µM | > 50 µM | > 50 µM | > 50 µM | > 50 µM | > 50 µM | > 50 µM | > 50 µM | > 50 µM
